Reference: article PMC8426090 (ACS chemical neuroscience, 2021)
“Also recorded” adds a separate entry of the source. Structures can show the parent of a compound that is named as a salt.

Columns and labels:
D2^high = conditions: cited from earlier work
dopamine D2 receptor [1] = molecular target: dopamine D2 receptor (Rattus norvegicus, UniProt P61169); test: in vitro autoradiography on rat brain sections; assay type: binding; conditions: transaxial and coronal/transversal sections; excess competitor
Sequence of dopamine D2 receptor (Rattus norvegicus, UniProt P61169) (P61169 whole entry): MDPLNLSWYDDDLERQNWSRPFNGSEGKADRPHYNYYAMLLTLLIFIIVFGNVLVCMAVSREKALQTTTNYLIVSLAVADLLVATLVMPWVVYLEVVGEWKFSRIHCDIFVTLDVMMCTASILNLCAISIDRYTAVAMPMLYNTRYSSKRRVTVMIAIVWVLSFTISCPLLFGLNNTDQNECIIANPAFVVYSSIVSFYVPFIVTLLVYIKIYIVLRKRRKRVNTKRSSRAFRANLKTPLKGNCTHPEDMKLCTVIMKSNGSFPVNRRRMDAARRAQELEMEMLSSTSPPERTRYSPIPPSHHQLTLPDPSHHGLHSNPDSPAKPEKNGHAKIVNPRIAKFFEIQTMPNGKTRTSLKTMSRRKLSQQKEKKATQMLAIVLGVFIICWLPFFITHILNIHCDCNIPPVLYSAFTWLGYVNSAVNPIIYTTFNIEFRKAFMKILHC

dopamine D2 receptor [2] = conditions: co-incubation with guanylylimidodiphosphate; cited from earlier work
[3] = human liver microsome stability assay; assay type: in vitro ADME; conditions: 1 h (60 min), 37 °C, NADPH 1 mM, pooled human liver microsomes
Summary of the method: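 Test compound (from a 100× stock) preincubated 5 min at 37 °C with pooled human liver microsomes in 100 mM phosphate buffer pH 7.4. NADPH (1 mM final) started the reaction, run 30 or 60 min at 37 °C and quenched with cold acetonitrile. Supernatant analysed by C18 HPLC (UV 265 nm), with remaining parent expressed relative to the 0 min sample. Dextromethorphan was the positive control; negative controls were heat-inactivated microsomes and no NADPH. Triplicate.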

[4] = test system: other receptors of the D2 receptor family; other receptors found in the brain; conditions: cited from earlier work
[5] = biodistribution of [3H]MCL-536 in the rat brain; assay type: in vivo, Sprague–Dawley rats; conditions: for uptake in striatum, % injected dose per gram wet tissue: 15 min after tail vein injection
[6] = biodistribution of [3H]MCL-536 in peripheral organs; assay type: in vivo, Sprague–Dawley rats

C[C@H](N)Cc1ccccc1 [Amphetamine, d-amphetamine sulfate]
increase in D2high, measured in the striatum in vivo (D2^high; in vivo): ~2.36 fold | elevation of D2high in vitro in the same tissue (D2^high; striatum, in vitro): 2.44 fold

Nc1nc2c(ncn2[C@@H]2O[C@H](COP(=O)(O)OP(=O)(O)NP(=O)(O)O)[C@@H](O)[C@H]2O)c(=O)[nH]1 [Gpp(NH)p, guanylylimidodiphosphate]
effect on binding of [3H]MCL-536 on brain sections (summary statements) (dopamine D2 receptor [1]): abolished binding | binding of [3H]MCL-536 to D2high on co-incubation (dopamine D2 receptor [2]): abolished binding to D2^high

[3H]C(C)C([3H])N1CCc2cc(OCCCF)cc3c2[C@H]1Cc1cccc(O)c1-3 (stereo partly shown) [MCL-536]
compound remaining intact after incubation with human liver microsomes [3]: about 75% | affinity for other receptors found in the brain / other receptors tested [4]: little to no affinity | affinity for other receptors of the D2 receptor family [4]: but not for the other receptors of the D2 subfamily; also recorded: but not to other receptors of the D2 receptor family

CCCN1CCc2cccc3c2[C@H]1Cc1ccc(O)c(O)c1-3 [NPA, (R)-(−)-N-n-propylnorapomorphine]
effect on binding of [3H]MCL-536 on brain sections (summary statements) (dopamine D2 receptor [1]): abolished

[3H]C(C)C([3H])N1CCc2cc(OCCCF)cc3c2[C@H]1Cc1cccc(O)c1-3 (stereo partly shown) [[^3H]MCL-536]
brain uptake values 4 h after injection ([5]; 4 h after injection): almost baseline | uptake in striatum, % injected dose per gram wet tissue ([5]; female rats): 0.42 %ID/g | course of %ID/g in the striatum ([5]; females, 60 min postinjection): stable | baseline binding in cerebellum ([5]; male and female rats): ≤ 0.1 %ID/g | uptake in striatum, % injected dose per gram wet tissue ([5]; male rats): 0.28 %ID/g | decline of %ID/g in the striatum ([5]; males, 60 min postinjection): about 25% | time of maximum %ID/g in peripheral tissues ([6]; all peripheral tissues): 15 min | reduction of levels in fatty tissue ([6]; at 60 min): about 2/3 | decline of %ID/g in the kidneys ([6]; by 60 min, both sexes): about 60%

CCN1CCC[C@H]1CNC(=O)c1c(O)c(Cl)cc(Cl)c1OC [raclopride]
effect on binding of [3H]MCL-536 on brain sections (summary statements) (dopamine D2 receptor [1]): completely abolished

CCN1CCCC1CNC(=O)c1cc(S(N)(=O)=O)ccc1OC (stereo not shown) [sulpiride]
effect on binding of [3H]MCL-536 on brain sections (summary statements) (dopamine D2 receptor [1]): completely abolished
